Experimental data: ChEMBL document CHEMBL1139453, “Potent inhibitors of the Plasmodium falciparum enzymes plasmepsin I and II devoid of cathepsin D inhibitory activity” (J Med Chem, 2004)

Columns and labels:
[1] = target: Plasmepsin II (Plasmodium falciparum, UniProt P46925); test: Inhibitory activity against protease plasmepsin-2 (Plm II) of Plasmodium falciparum
Procedure, shortened: (§1)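 Plm II: 3 nM pro-enzyme, pro-sequence cleaved by 40 min room-temperature preincubation; Plm I amount matched to similar activity. Buffer 100 mM sodium acetate pH 4.5, 10% glycerol, 0.01% Tween 20. Inhibitor (up to 1500 nM Plm I, 2500 nM Plm II; 1% DMSO final), then 3 μM FRET substrate; fluorescence over 10 min. Competitive Langmuir IC50 converted to Ki via Michaelis–Menten Km.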

[2] = target: Plasmepsin I (Plasmodium falciparum, UniProt P39898); test: Inhibitory activity against protease plasmepsin-1 (Plm I) of Plasmodium falciparum; procedure, shortened: as §1
Sequence of Plasmepsin I (P39898 whole entry): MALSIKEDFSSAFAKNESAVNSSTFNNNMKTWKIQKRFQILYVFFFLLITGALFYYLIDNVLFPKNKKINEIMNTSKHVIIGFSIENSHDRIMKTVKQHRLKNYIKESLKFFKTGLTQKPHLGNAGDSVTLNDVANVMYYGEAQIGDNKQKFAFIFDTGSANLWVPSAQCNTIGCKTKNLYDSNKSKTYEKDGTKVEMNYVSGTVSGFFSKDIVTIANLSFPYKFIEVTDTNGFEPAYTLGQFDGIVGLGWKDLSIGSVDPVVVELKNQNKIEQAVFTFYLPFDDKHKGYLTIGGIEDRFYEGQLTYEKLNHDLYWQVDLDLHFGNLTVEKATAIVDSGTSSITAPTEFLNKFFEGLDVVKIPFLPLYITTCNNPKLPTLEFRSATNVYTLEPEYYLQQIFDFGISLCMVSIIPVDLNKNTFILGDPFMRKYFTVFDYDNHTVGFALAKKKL

[3] = target: T1, Cathepsin D (Homo sapiens, UniProt P07339); test: Inhibitory activity against human Cathepsin D; Range
T1 sequence (P07339 65-162 limits assumed): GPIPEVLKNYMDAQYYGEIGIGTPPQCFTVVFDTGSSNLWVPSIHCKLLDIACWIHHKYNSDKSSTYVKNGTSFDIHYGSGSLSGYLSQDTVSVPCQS
T1 sequence (P07339 169-412 limits assumed): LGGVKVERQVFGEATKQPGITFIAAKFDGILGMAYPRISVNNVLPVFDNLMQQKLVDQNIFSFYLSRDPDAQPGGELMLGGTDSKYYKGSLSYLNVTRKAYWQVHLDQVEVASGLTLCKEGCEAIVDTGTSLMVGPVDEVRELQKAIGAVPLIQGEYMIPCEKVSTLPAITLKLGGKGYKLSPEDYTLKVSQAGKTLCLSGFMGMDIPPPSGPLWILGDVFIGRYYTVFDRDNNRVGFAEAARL
Procedure, shortened: (§2)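 Human liver Cat D, 50 ng/mL pro-form, activated 20 min at 37 °C in 100 mM sodium acetate pH 4.5, 10% glycerol, 0.01% Tween 20. Inhibitor (tested up to 2000 nM, final DMSO 1%) added before 3 μM DABCYL-Glu-Arg-Nle-Phe-Leu-Ser-Phe-Pro-EDANS. Fluorescence rise followed 10 min. IC50 from Langmuir fit assuming competitive inhibition; Ki = IC50/(1+[S]/Km).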

[4] = tested on: Plasmodium falciparum; test: In vitro percent inhibition of Plasmodium falciparum 3D7 in human erythrocyte at 5 uM; assay type: functional
Procedure, shortened: (§3)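 Synchronous P. falciparum 3D7 early trophozoites (~1% haematocrit, 1% parasitaemia) in human erythrocytes, labelled with [3H]hypoxanthine 10 μCi mL⁻¹; compound added (1–5 μM final, DMSO up to 1% v/v), 30 h at 37 °C in gassed boxes to schizont stage. Filter-harvested, β-counted; radioactivity relative to DMSO-only wells; four independent experiments per concentration.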

[5] = target: T1, Cathepsin D; test: Inhibitory activity against human cathepsin D; procedure, shortened: as §2
[6] = tested on: Plasmodium falciparum; test: Percent inhibition for Plasmodium falciparum at 5 uM; assay type: functional; procedure, shortened: as §3

Sequence of Plasmepsin II (P46925 whole entry): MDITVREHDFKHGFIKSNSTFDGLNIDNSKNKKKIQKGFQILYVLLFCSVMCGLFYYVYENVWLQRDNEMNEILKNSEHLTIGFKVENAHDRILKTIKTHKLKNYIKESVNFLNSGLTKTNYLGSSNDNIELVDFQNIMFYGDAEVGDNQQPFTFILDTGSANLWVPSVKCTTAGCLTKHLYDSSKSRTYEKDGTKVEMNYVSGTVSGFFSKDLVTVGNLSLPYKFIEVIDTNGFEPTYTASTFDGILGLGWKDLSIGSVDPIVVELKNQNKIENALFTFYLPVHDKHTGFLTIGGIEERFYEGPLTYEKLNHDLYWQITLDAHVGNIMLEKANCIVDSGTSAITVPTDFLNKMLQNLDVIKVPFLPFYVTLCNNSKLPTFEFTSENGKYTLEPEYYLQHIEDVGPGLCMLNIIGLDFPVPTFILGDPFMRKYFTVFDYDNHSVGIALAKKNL

SMILES | Ki [1] | Ki [2] | Ki [3] | Ki [5] | inhibition at 5 µM [4] | inhibition at 5 µM [6]
CNC(=O)[C@@H](NC(=O)[C@H](OCc1ccccc1)[C@H](O)[C@@H](O)[C@@H](OCc1ccccc1)C(=O)N[C@H](C(=O)NC)C(C)C)C(C)C | 3800 nM | – | – | – | – | –
C=CCO[C@@H](CN[C@H]1c2ccccc2C[C@H]1O)[C@H](O)[C@@H](O)[C@@H](OCC=C)C(=O)N[C@H]1c2ccccc2C[C@H]1O | > 2500 nM | > 1500 nM | > 2000 nM | – | 50% | –
CC(=O)c1ccc(/C=C/CO[C@@H](C(=O)N[C@H]2c3ccccc3C[C@H]2O)[C@H](O)[C@@H](O)[C@@H](OC/C=C/c2ccc(C(C)=O)cc2)C(=O)N[C@H]2c3ccccc3C[C@H]2O)cc1 | 6 nM | 0.8 nM | – | > 2000 nM | 78% | –
O=C(N[C@H]1c2ccccc2C[C@H]1O)[C@H](OC/C=C/Br)[C@H](O)[C@@H](O)[C@@H](OC/C=C/Br)C(=O)N[C@H]1c2ccccc2C[C@H]1O | 47 nM | 27 nM | – | > 2000 nM | – | –
O=C(N[C@H]1c2ccccc2C[C@H]1O)[C@H](OC/C=C/c1ccccc1)[C@H](O)[C@@H](O)[C@@H](OC/C=C/c1ccccc1)C(=O)N[C@H]1c2ccccc2C[C@H]1O | 29 nM | 1.4 nM | – | > 2000 nM | – | –
Cc1noc(C)c1/C=C/CO[C@@H](C(=O)N[C@H]1c2ccccc2C[C@H]1O)[C@H](O)[C@@H](O)[C@@H](OC/C=C/c1c(C)noc1C)C(=O)N[C@H]1c2ccccc2C[C@H]1O | 181 nM | 23 nM | – | > 2000 nM | – | –
COc1ncc(/C=C/CO[C@@H](C(=O)N[C@H]2c3ccccc3C[C@H]2O)[C@H](O)[C@@H](O)[C@@H](OC/C=C/c2cnc(OC)nc2OC)C(=O)N[C@H]2c3ccccc3C[C@H]2O)c(OC)n1 | 13 nM | 8.4 nM | – | > 2000 nM | 2% | –
O=C(N[C@H]1c2ccccc2C[C@H]1O)[C@H](OCc1ccccc1)[C@H](O)[C@@H](O)[C@@H](OCc1ccccc1)C(=O)N[C@H]1c2ccccc2C[C@H]1O | 85 nM | 25 nM | – | > 2000 nM | – | –
O=C(N[C@H]1c2ccccc2C[C@H]1O)[C@H](OC/C=C/C#Cc1ccccc1)[C@H](O)[C@@H](O)[C@@H](OC/C=C/C#Cc1ccccc1)C(=O)N[C@H]1c2ccccc2C[C@H]1O | 41 nM | 7.2 nM | – | > 2000 nM | – | –
COC(=O)/C=C/C=C/CO[C@@H](C(=O)N[C@H]1c2ccccc2C[C@H]1O)[C@H](O)[C@@H](O)[C@@H](OC/C=C/C=C/C(=O)OC)C(=O)N[C@H]1c2ccccc2C[C@H]1O | 8.9 nM | 3.7 nM | – | > 2000 nM | 51% | –
C#C/C=C/CO[C@@H](C(=O)N[C@H]1c2ccccc2C[C@H]1O)[C@H](O)[C@@H](O)[C@@H](OC/C=C/C#C)C(=O)N[C@H]1c2ccccc2C[C@H]1O | 37 nM | 32 nM | – | > 2000 nM | – | –
O=C(N[C@H]1c2ccccc2C[C@H]1O)[C@H](OC/C=C/c1ccc(F)cc1)[C@H](O)[C@@H](O)[C@@H](OC/C=C/c1ccc(F)cc1)C(=O)N[C@H]1c2ccccc2C[C@H]1O | 59 nM | 2.5 nM | – | > 2000 nM | – | –

Continued by falling Ki [1], values first:

Ki [1] | Ki [2] | Ki [3] | Ki [5] | SMILES | inhibition at 5 µM [4] | inhibition at 5 µM [6]
4100 nM | – | – | – | C=CCO[C@@H](C(=O)N[C@H](C(=O)NC)C(C)C)[C@H](O)[C@@H](O)[C@@H](OCC=C)C(=O)N[C@H](C(=O)NC)C(C)C | – | –
130 nM | 37 nM | – | > 2000 nM | C[Si](C)(C)C#C/C=C/CO[C@@H](C(=O)N[C@H]1c2ccccc2C[C@H]1O)[C@H](O)[C@@H](O)[C@@H](OC/C=C/C#C[Si](C)(C)C)C(=O)N[C@H]1c2ccccc2C[C@H]1O | – | –
129 nM | 5.8 nM | – | > 2000 nM | Cc1ccc(/C=C/CO[C@@H](C(=O)N[C@H]2c3ccccc3C[C@H]2O)[C@H](O)[C@@H](O)[C@@H](OC/C=C/c2ccc(C)cc2)C(=O)N[C@H]2c3ccccc3C[C@H]2O)cc1 | – | –
96 nM | 163 nM | – | > 2000 nM | C=CCO[C@@H](C(=O)N[C@H]1c2ccccc2C[C@H]1O)[C@H](O)[C@@H](O)[C@@H](OCC=C)C(=O)N[C@H]1c2ccccc2C[C@H]1O | 0% | –
15 nM | 4.4 nM | – | > 2000 nM | O=C(N[C@H]1c2ccccc2C[C@H]1O)[C@H](OC/C=C/C=C/c1ccccc1)[C@H](O)[C@@H](O)[C@@H](OC/C=C/C=C/c1ccccc1)C(=O)N[C@H]1c2ccccc2C[C@H]1O | – | –
15 nM | 1.3 nM | – | > 2000 nM | O=C(N[C@H]1c2ccccc2C[C@H]1O)[C@H](OC/C=C/c1ccsc1)[C@H](O)[C@@H](O)[C@@H](OC/C=C/c1ccsc1)C(=O)N[C@H]1c2ccccc2C[C@H]1O | – | –
14 nM | 0.5 nM | – | > 2000 nM | O=C(N[C@H]1c2ccccc2C[C@H]1O)[C@H](OC/C=C/c1ccc2c(c1)OCO2)[C@H](O)[C@@H](O)[C@@H](OC/C=C/c1ccc2c(c1)OCO2)C(=O)N[C@H]1c2ccccc2C[C@H]1O | 61% | –
11 nM | 2.6 nM | – | 30 nM | CC(C)[C@H](NC(=O)CCc1c[nH]c2ccccc12)C(=O)N[C@@H](Cc1ccccc1)[C@@H](O)CN[C@@H](Cc1ccc(-c2ccccc2)cc1)C(N)=O | – | 56%
